Results taken from ChEMBL document CHEMBL1145439, “Fluorine-18-labeled benzamide analogues for imaging the sigma2 receptor status of solid tumors with positron emission tomography” (J Med Chem, 2007).
One block for each molecule: values may come before it.

How the values were obtained:
[1] = test system: Blood; test: Biodistribution in blood of mouse EMT6 tumor bearing BALB/c mouse at 10 to 20 uCi after 5 mins; assay type: ADME, organism-based; settings: in vivo
Procedure, shortened: (§1)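 EMT-6 cells (5×10^5 in 100 µL PBS) implanted s.c. in scapular region of female Balb/c mice (~2 months, 17-22 g); studied 7-10 days later at ~0.2 cm3 tumor. 18F tracer 10-20 µCi in 100-150 µL saline via tail vein; ≥4 mice per time point; tissue removed at sacrifice, weighed, gamma-counted; %ID/g calculated.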

[2] = test system: Blood; test: Biodistribution in blood of mouse EMT6 tumor bearing BALB/c mouse at 10 to 20 uCi after 30 mins; assay type: ADME, organism-based; settings: in vivo, 0.5 h; procedure, shortened: as §1
[3] = test system: Blood; test: Biodistribution in blood of mouse EMT6 tumor bearing BALB/c mouse at 10 to 20 uCi after 60 mins; assay type: ADME, organism-based; settings: in vivo, 1 h; procedure, shortened: as §1
[4] = test system: Blood; test: Biodistribution in blood of mouse EMT6 tumor bearing BALB/c mouse at 10 to 20 uCi after 120 mins; assay type: ADME, organism-based; settings: in vivo, 2 h; procedure, shortened: as §1
[5] = test system: Lung; test: Biodistribution in lung of mouse EMT6 tumor bearing BALB/c mouse at 10 to 20 uCi after 5 mins; assay type: ADME, organism-based; settings: in vivo; procedure, shortened: as §1
[6] = test system: Lung; test: Biodistribution in lung of mouse EMT6 tumor bearing BALB/c mouse at 10 to 20 uCi after 30 mins; assay type: ADME, organism-based; settings: in vivo, 0.5 h; procedure, shortened: as §1
[7] = test system: Lung; test: Biodistribution in lung of mouse EMT6 tumor bearing BALB/c mouse at 10 to 20 uCi after 60 mins; assay type: ADME, organism-based; settings: in vivo, 1 h; procedure, shortened: as §1
[8] = test system: Lung; test: Biodistribution in lung of mouse EMT6 tumor bearing BALB/c mouse at 10 to 20 uCi after 120 mins; assay type: ADME, organism-based; settings: in vivo, 2 h; procedure, shortened: as §1
[9] = test system: Liver; test: Biodistribution in liver of mouse EMT6 tumor bearing BALB/c mouse at 10 to 20 uCi after 5 mins; assay type: ADME, organism-based; settings: in vivo; procedure, shortened: as §1
[10] = test system: Liver; test: Biodistribution in liver of mouse EMT6 tumor bearing BALB/c mouse at 10 to 20 uCi after 30 mins; assay type: ADME, organism-based; settings: in vivo, 0.5 h; procedure, shortened: as §1
[11] = test system: Liver; test: Biodistribution in liver of mouse EMT6 tumor bearing BALB/c mouse at 10 to 20 uCi after 60 mins; assay type: ADME, organism-based; settings: in vivo, 1 h; procedure, shortened: as §1
[12] = test system: Liver; test: Biodistribution in liver of mouse EMT6 tumor bearing BALB/c mouse at 10 to 20 uCi after 120 mins; assay type: ADME, organism-based; settings: in vivo, 2 h; procedure, shortened: as §1
[13] = test system: Kidney; test: Biodistribution in kidney of mouse EMT6 tumor bearing BALB/c mouse at 10 to 20 uCi after 5 mins; assay type: ADME, organism-based; settings: in vivo; procedure, shortened: as §1
[14] = test system: Kidney; test: Biodistribution in kidney of mouse EMT6 tumor bearing BALB/c mouse at 10 to 20 uCi after 30 mins; assay type: ADME, organism-based; settings: in vivo, 0.5 h; procedure, shortened: as §1
[15] = test system: Kidney; test: Biodistribution in kidney of mouse EMT6 tumor bearing BALB/c mouse at 10 to 20 uCi after 60 mins; assay type: ADME, organism-based; settings: in vivo, 1 h; procedure, shortened: as §1
[16] = test system: Kidney; test: Biodistribution in kidney of mouse EMT6 tumor bearing BALB/c mouse at 10 to 20 uCi after 120 mins; assay type: ADME, organism-based; settings: in vivo, 2 h; procedure, shortened: as §1
[17] = test system: Muscle tissue; test: Biodistribution in muscle of EMT6 tumor bearing BALB/c mouse at 10 to 20 uCi after 5 mins; assay type: ADME, organism-based; settings: in vivo; procedure, shortened: as §1
[18] = test system: Muscle tissue; test: Biodistribution in muscle of mouse EMT6 tumor bearing BALB/c mouse at 10 to 20 uCi after 30 mins; assay type: ADME, organism-based; settings: in vivo, 0.5 h; procedure, shortened: as §1
[19] = test system: Muscle tissue; test: Biodistribution in muscle of mouse EMT6 tumor bearing BALB/c mouse at 10 to 20 uCi after 60 mins; assay type: ADME, organism-based; settings: in vivo, 1 h; procedure, shortened: as §1
[20] = test system: Muscle tissue; test: Biodistribution in muscle of mouse EMT6 tumor bearing BALB/c mouse at 10 to 20 uCi after 120 mins; assay type: ADME, organism-based; settings: in vivo, 2 h; procedure, shortened: as §1
[21] = test system: Adipose tissue; test: Biodistribution in fat of mouse EMT6 tumor bearing BALB/c mouse at 10 to 20 uCi after 5 mins; assay type: ADME, organism-based; settings: in vivo; procedure, shortened: as §1
[22] = test system: Adipose tissue; test: Biodistribution in fat of mouse EMT6 tumor bearing BALB/c mouse at 10 to 20 uCi after 30 mins; assay type: ADME, organism-based; settings: in vivo, 0.5 h; procedure, shortened: as §1
[23] = test system: Adipose tissue; test: Biodistribution in fat of mouse EMT6 tumor bearing BALB/c mouse at 10 to 20 uCi after 60 mins; assay type: ADME, organism-based; settings: in vivo, 1 h; procedure, shortened: as §1
[24] = test system: Adipose tissue; test: Biodistribution in fat of mouse EMT6 tumor bearing BALB/c mouse at 10 to 20 uCi after 120 mins; assay type: ADME, organism-based; settings: in vivo, 2 h; procedure, shortened: as §1
[25] = test system: Heart; test: Biodistribution in heart of mouse EMT6 tumor bearing BALB/c mouse at 10 to 20 uCi after 5 mins; assay type: ADME, organism-based; settings: in vivo; procedure, shortened: as §1
[26] = test system: Heart; test: Biodistribution in heart of mouse EMT6 tumor bearing BALB/c mouse at 10 to 20 uCi after 30 mins; assay type: ADME, organism-based; settings: in vivo, 0.5 h; procedure, shortened: as §1
[27] = test system: Heart; test: Biodistribution in heart of mouse EMT6 tumor bearing BALB/c mouse at 10 to 20 uCi after 60 mins; assay type: ADME, organism-based; settings: in vivo, 1 h; procedure, shortened: as §1
[28] = test system: Heart; test: Biodistribution in heart of EMT6 tumor bearing BALB/c mouse at 10 to 20 uCi after 120 mins; assay type: ADME, organism-based; settings: in vivo, 2 h; procedure, shortened: as §1
[29] = test system: Brain; test: Biodistribution in brain of EMT6 tumor bearing BALB/c mouse at 10 to 20 uCi after 5 mins; assay type: ADME, organism-based; settings: in vivo; procedure, shortened: as §1
[30] = test system: Brain; test: Biodistribution in brain of EMT6 tumor bearing BALB/c mouse at 10 to 20 uCi after 30 mins; assay type: ADME, organism-based; settings: in vivo, 0.5 h; procedure, shortened: as §1
[31] = test system: Brain; test: Biodistribution in brain of EMT6 tumor bearing BALB/c mouse at 10 to 20 uCi after 60 mins; assay type: ADME, organism-based; settings: in vivo, 1 h; procedure, shortened: as §1
[32] = test system: Brain; test: Biodistribution in brain of mouse EMT6 tumor bearing BALB/c mouse at 10 to 20 uCi after 120 mins; assay type: ADME, organism-based; settings: in vivo, 2 h; procedure, shortened: as §1
[33] = test system: Bone; test: Biodistribution in bone of mouse EMT6 tumor bearing BALB/c mouse at 10 to 20 uCi after 5 mins; assay type: ADME, organism-based, Bone element; settings: in vivo; procedure, shortened: as §1
[34] = test system: Bone; test: Biodistribution in bone of mouse EMT6 tumor bearing BALB/c mouse at 10 to 20 uCi after 30 mins; assay type: ADME, organism-based, Bone element; settings: in vivo, 0.5 h; procedure, shortened: as §1
[35] = test system: Bone; test: Biodistribution in bone of mouse EMT6 tumor bearing BALB/c mouse at 10 to 20 uCi after 60 mins; assay type: ADME, organism-based, Bone element; settings: in vivo, 1 h; procedure, shortened: as §1
[36] = test system: Bone; test: Biodistribution in bone of mouse EMT6 tumor bearing BALB/c mouse at 10 to 20 uCi after 120 mins; assay type: ADME, organism-based, Bone element; settings: in vivo, 2 h; procedure, shortened: as §1
[37] = test system: EMT6; test: Biodistribution in tumor of mouse EMT6 tumor bearing BALB/c mouse at 10 to 20 uCi after 5 mins; assay type: ADME, organism-based; settings: emt6, 5 min; procedure, shortened: as §1
[38] = test system: EMT6; test: Biodistribution in tumor of EMT6 tumor bearing BALB/c mouse 10 to 20 uCi after 30 mins; assay type: ADME, organism-based; settings: emt6, 0.5 h; procedure, shortened: as §1
[39] = test system: EMT6; test: Biodistribution in tumor of mouse EMT6 tumor bearing BALB/c mouse at 10 to 20 uCi after 60 mins; assay type: ADME, organism-based; settings: emt6, 1 h; procedure, shortened: as §1
[40] = test system: EMT6; test: Biodistribution in tumor of mouse EMT6 tumor bearing BALB/c mouse at 10 to 20 uCi after 120 mins; assay type: ADME, organism-based; settings: emt6, 2 h; procedure, shortened: as §1
[41] = Displacement of [3H]DTG from sigma 2 receptor in rat liver membrane after 120 mins; assay type: cell membranes
Procedure, shortened: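 Rat liver membranes (~300 µg protein) incubated with ~5 nM [3H]DTG plus 1 µM (+)-pentazocine to mask σ1 sites, 120 min at room temperature; 10 µM haloperidol defines nonspecific binding; filtration and scintillation counting. One-site nonlinear regression IC50, converted to Ki by Cheng-Prusoff; mean ± SEM.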

[42] = Selectivity for rat liver sigma 2 receptor over guinea pig brain sigma 1 receptor

Drug uptake [1]: 4.6 % ID/g
Drug uptake [2]: 4.3 % ID/g
Drug uptake [3]: 3.39 % ID/g
Drug uptake [4]: 1.92 % ID/g
Drug uptake [5]: 9.71 % ID/g
Drug uptake [6]: 4.07 % ID/g
Drug uptake [7]: 2.34 % ID/g
Drug uptake [8]: 1.36 % ID/g
Drug uptake [9]: 37.26 % ID/g
Drug uptake [10]: 17.35 % ID/g
Drug uptake [11]: 7.31 % ID/g
Drug uptake [12]: 4.25 % ID/g
Drug uptake [13]: 36.07 % ID/g
Drug uptake [14]: 17.43 % ID/g
Drug uptake [15]: 9.36 % ID/g
Drug uptake [16]: 3.92 % ID/g
Drug uptake [17]: 1.52 % ID/g
Drug uptake [18]: 1.12 % ID/g
Drug uptake [19]: 0.83 % ID/g
Drug uptake [20]: 0.6 % ID/g
Drug uptake [21]: 2.32 % ID/g
Drug uptake [22]: 1.04 % ID/g
Drug uptake [23]: 0.62 % ID/g
Drug uptake [24]: 0.44 % ID/g
Drug uptake [25]: 3.22 % ID/g
Drug uptake [26]: 2.37 % ID/g
Drug uptake [27]: 1.61 % ID/g
Drug uptake [28]: 1 % ID/g
Drug uptake [29]: 0.55 % ID/g
Drug uptake [30]: 0.44 % ID/g
Drug uptake [31]: 0.36 % ID/g
Drug uptake [32]: 0.37 % ID/g
Drug uptake [33]: 2.59 % ID/g
Drug uptake [34]: 1.31 % ID/g
Drug uptake [35]: 0.99 % ID/g
Drug uptake [36]: 1.67 % ID/g
Drug uptake [37]: 2.54 % ID/g
Drug uptake [38]: 2.81 % ID/g
Drug uptake [39]: 2.72 % ID/g
Drug uptake [40]: 1.92 % ID/g
SMILES: COc1cc2c(cc1OC)CN(CCCCNC(=O)c1cc(I)ccc1OCC[18F])CC2

Ki [41]: 6.95 nM
Ratio Ki [42]: 48
SMILES: COc1cc2c(cc1OC)CN(CCCCNC(=O)c1cc(C)ccc1OCCF)CC2
